A selection: hits, their analogues and other compounds. The true share with any hit is near 4.5%.
GPR7 antag = GPR7 receptor antagonists, primary screen, cell-based, fluorescence, single concentration | AID 1861, 2009 | actives 1.1% (n = 290,000) | GPR7-expressing cells, fluorescence antagonist assay | inhibition, % at 4.4 µM | Neuropeptides B/W receptor type 1 (Homo sapiens), P48145; in the data active = inhibition above about 16%, passing the limit was not always enough;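 also: cells stimulated with the agonist NPW; 0% = agonist with vehicle and 100% = vehicle without agonist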
Target sequence (P48145 whole entry, looked up): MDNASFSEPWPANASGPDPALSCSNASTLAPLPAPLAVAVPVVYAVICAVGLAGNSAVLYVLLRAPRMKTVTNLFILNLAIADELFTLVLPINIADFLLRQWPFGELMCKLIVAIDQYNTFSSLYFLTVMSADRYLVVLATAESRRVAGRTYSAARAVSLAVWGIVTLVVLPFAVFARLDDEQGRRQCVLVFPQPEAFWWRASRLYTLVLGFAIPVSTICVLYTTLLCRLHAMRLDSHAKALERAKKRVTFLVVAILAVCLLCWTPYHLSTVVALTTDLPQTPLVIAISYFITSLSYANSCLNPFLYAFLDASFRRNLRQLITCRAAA
OX1R antag-1 = OX1R (HCRTR1) antagonists, primary screen, fluorescence, CHO/OX1R cells, Fluo-8 calcium, orexin A. inhibition, % at 5 µM. actives 0.43% (n = 330,000). Orexin/Hypocretin receptor type 1 (Homo sapiens), O43613. Fluo-8 calcium fluorescence;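 active = inhibition above its plate's threshold, mean inhibition of all tested compounds on the plate plus 3 SD, cut at about 37% in these data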;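 also: 0% = orexin A challenge wells and 100% = SB-334867-A antagonist wells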
OX1R antag-2 = antagonists of human orexin 1 receptor (OX1R). Orexin/Hypocretin receptor type 1 (Homo sapiens), O43613. OX1R-expressing cells, FRET antagonist read-out. inhibition, % at 6.6 µM. actives 1.8% (n = 330,000). AID 485270, 2010; in the data active = inhibition mostly above about 38%, no sharp cut-off; inactive = mostly below about 40%;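 also: 0% = agonist challenge alone and 100% = reference antagonist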
CHO parental Ca = ATP-evoked calcium signal inhibitors, parental CHO, primary screen, counter-screen for OX1R antagonist project, cell-based, fluorescence, Fluo-8 calcium dye; parental CHO-K1, ATP-induced calcium, Fluo-8 fluorescence; inhibition, % at 5.6 µM; actives 0.63% (n = 330,000); AID 463079, 2010;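 active = inhibition above that plate's mean sample inhibition plus 3 SD, cut at about 26% in these data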;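 also: 0% = ATP-challenged DMSO wells and 100% = DMSO wells without ATP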
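Material: Parental CHO cells | Reagent: ATP | Compound dosing: Single nominal dose of 5.6 µM per compound | Detection: Intracellular calcium via Fluo-8 no-wash fluorescent dye | Read-out: % inhibition of ATP-induced calcium mobilization | Benchmarks: Low control ATP plus DMSO, high control DMSO only | Replicates: Singlicate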
TAAR1 antag = human TAAR1 antagonists, primary screen, Fluo-8 calcium fluorescence, CHO RD-HGA16 cells; Trace amine-associated receptor 1 (Homo sapiens), Q96RJ0; AID 624466, 2012; actives 1.5% (n = 360,000); antagonist; inhibition, % at 3 µM;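 active = inhibition above a per-plate cutoff, the mean inhibition of test compounds on that plate plus 3 SD, cut at about 49% in these data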;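 also: 0% = DMSO plus EC80 beta-PEA response and 100% = DMSO alone without agonist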
Target sequence (Q96RJ0 whole entry, looked up): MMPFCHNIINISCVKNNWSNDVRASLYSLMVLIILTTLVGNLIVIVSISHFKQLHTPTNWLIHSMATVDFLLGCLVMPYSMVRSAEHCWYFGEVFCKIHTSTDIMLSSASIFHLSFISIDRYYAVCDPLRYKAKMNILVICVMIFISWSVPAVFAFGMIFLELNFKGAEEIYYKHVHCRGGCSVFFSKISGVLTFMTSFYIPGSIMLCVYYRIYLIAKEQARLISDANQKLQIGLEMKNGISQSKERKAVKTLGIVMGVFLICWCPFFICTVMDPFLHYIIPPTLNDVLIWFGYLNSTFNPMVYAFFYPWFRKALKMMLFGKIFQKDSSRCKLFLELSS
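Test system – hTAAR1-expressing CHO RD-HGA16 cells, Gα16-coupled · Reagent – β-PEA at EC80 concentration, post-compound challenge · Compound dosing – 3 µM, single point · Timing – 140 s kinetic read after compound, 140 s after agonist · Detection – Fluo-8 intracellular calcium dye fluorescence, real-time kinetic reads · Control set – DMSO and EC80 PEA controls · Repeats – n of 1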
TAAR1 agonist = human TAAR1 agonists, primary screen, Fluo-8 calcium fluorescence, CHO RD-HGA16 cells; Trace amine-associated receptor 1 (Homo sapiens), Q96RJ0; vehicle wells 0%, saturating PEA agonist 100%; activation, % at 3 µM; actives 0.99% (n = 360,000); AID 624467, 2012;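 active = activation above the mean activation of all test compounds in the run plus 3 SD, cut at about 38% in these data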
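System: CHO RD-HGA16 cells carrying human TAAR1 plus Gα16; Incubation: 17-24 h seeding, 75 min 37 °C dye, 30 min RT; Measured by: Fluo-8 fluorescence, 5 s baseline then 140 s kinetic read; Control set: DMSO and PEA EC100; Replication: single well for each compound.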
TAAR1 nonsel count = nonselective antagonists in TAAR1 counter-screen cells, counter-screen for hTAAR1 antagonist project, cell-based, fluorescence, calcium. shares compounds with TAAR1 antag. counterscreen cell line, antagonist mode. inhibition, % at 3 µM. AID 651780, 2012. actives 77% (n = 2,400); in the data active = inhibition above about 22%;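 also: CHO-Ga16 host cells stimulated with ATP at an EC80 level; 0% = agonist EC80 plus vehicle and 100% = vehicle without agonist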
TAAR1 antag conf = human TAAR1 antagonists, retest of hits, confirmation, cell-based, fluorescence. actives 40% (n = 2,400). TAAR1-expressing cells, fluorescence antagonist read-out. inhibition, % at 3 µM. shares compounds with TAAR1 antag; in the data active = inhibition above about 49%;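 also: CHO-Ga16 host cells challenged with agonist PEA near its EC80; 0% = agonist at EC80 plus vehicle and 100% = vehicle with no agonist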
Ga16 nonsel ag = calcium activation in Ga16-expressing cells, counter-screen for TAAR1 antagonist project, cell-based, fluorescence; shares compounds with TAAR1 antag; actives 18% (n = 2,400); agonist counterscreen; activation, % at 3 µM; in the data active = activation above about 12%;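 also: 0% = vehicle wells and 100% = saturating stimulus response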
TAAR1 ag counter = TAAR1 activation by candidate antagonists – cell-based, fluorescence, counter-screen for TAAR1 antagonist project. shares compounds with TAAR1 antag. hTAAR1 cell line, agonist mode. activation, % at 3 µM. actives 2% (n = 2,400); in the data active = activation above about 37%;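 also: CHO cells stably expressing TAAR1 with calcium dye readout; 0% = DMSO vehicle and 100% = full agonist response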
The depositor's hits bear a star; . = no result given.

SMILES	GPR7 antag	OX1R antag-1	OX1R antag-2	CHO parental Ca	TAAR1 antag	TAAR1 agonist	TAAR1 nonsel count	TAAR1 antag conf	Ga16 nonsel ag	TAAR1 ag counter
Cc1cccc(-c2cc(C(=O)Nc3c(C)n(C)n(-c4ccccc4)c3=O)c3ccccc3n2)c1	-11	-32	34	-10	70*	9	31*	47	7	6
C=CCN=C1NC(CCc2ccccc2)C(C(=O)OC)=C(C)N1C (stereo not drawn)	.	.	.	.	-12	1	.	.	.	.
COc1ccc(OCC(O)CNC(C)c2ccccc2)cc1 (stereo not drawn)	6	-18	4	-23	-26	4	.	.	.	.
O=C(c1cc(-c2cccnc2)nc2ccc(Br)cc12)N1CCN(c2ncccn2)CC1	-18	-30	20	-27	51*	20	34*	57*	10	12
Cc1c(C(=O)c2ccc(Br)cc2)c(=O)n(C)c(=O)n1C	0	-14	3	3	-16	2	.	.	.	.
C=CC[C@H](CC(=O)N(CCO)Cc1ccccc1)C(=O)N[C@H](COC(=O)[C@@H](CC=C)CC(=O)OC(C)(C)C)Cc1c[nH]c2ccccc12	.	-4	10	-11	67*	15	21	42	4	6
O/N=C/c1cn(-c2ccccc2)nn1	11	-12	4	-8	4	5	.	.	.	.
CCSc1ccc(-c2cccc([N+](=O)[O-])c2)nn1	-15	-13	57	-21	-28	-3	.	.	.	.
O=C(c1ccc2c(=O)n(CCc3ccccc3)c(=O)[nH]c2c1)N1CCN(c2ccccc2)CC1	-25	-22	21	-21	.	.	.	.	.	.
CN(Cc1cnc2nc(N)nc(N)c2n1)c1ccc(C(=O)NC(CCC(=O)O)C(=O)O)cc1 (stereo not drawn)	.	.	.	.	-22	10	.	.	.	.
O=C(N/N=C/c1c[nH]c2ccc(Br)cc12)c1ccn(Cc2ccc(Cl)cc2)n1	4	-17	14	-1	62*	16	24*	42	4	11
COc1ccc(CN(C)C[C@H]2Oc3c(NC(=O)Nc4ccccc4)cccc3C(=O)N([C@H](C)CO)C[C@@H]2C)cc1	.	-10	8	-28	61*	19	25*	41	11	10
O=C(CCC(=O)Nc1ccc(F)cc1)N/N=C/c1ccc(Br)cc1	13	-17	5	-14	53*	37	9	34	-1	19
CCOC(=O)C1CCCN(C(=O)c2ccc3c(c2)C(C)(C)CCC3(C)C)CC1 (stereo not drawn)	.	.	.	.	17	-2	.	.	.	.
COc1cc(C2CC(=O)c3c([nH]c(C(=O)OCCOC(C)C)c3C)C2)cc(OC)c1OC (stereo not drawn)	18*	-1	19	31*	64*	9	35*	45	12*	13
COC(=O)C1=C(C)N(Cc2cccc(C(F)(F)F)c2)C(=NCc2ccc(OC)cc2)NC1c1ccc(F)cc1 (stereo not drawn)	.	.	.	.	53*	31	41*	33	15*	30
COc1ccc(OC)c(NC(=O)Cc2nn(C)c(=O)c3ccccc23)c1	7	9	24	-2	15	5	.	.	.	.
COc1cccc(-c2nc(C(=O)NCC3CCCO3)cc3c2[nH]c2ccccc23)c1 (stereo not drawn)	1	-27	18	-6	77*	1	26*	41	5	2
COc1ccccc1OCCn1cc(C(=O)c2ccco2)c2ccccc21	9	0	22	-24	45	10	.	.	.	.
O=C(O)c1cccc(NS(=O)(=O)c2cccc3nsnc23)c1	3	-2	33	7	2	-1	.	.	.	.
CCCCc1nc(NCCNC(=O)c2ccccc2)c(C#N)c2c1CSC(C)(C)C2	-5	-35	7	-22	68*	15	30*	52*	7	6
COc1ccc(C2=NS(=O)(=O)N(C)C(C(=O)Nc3cc(C)ccc3O)=C2)cc1OC	6	-8	10	18	70*	13	40*	51*	9	6
CC(=O)c1c(C)[nH]c(C(=O)Nc2nc(-c3ccc(-c4ccccc4)cc3)cs2)c1C	-12	30	14	26	93*	29	71*	97*	27*	37*
Cc1ccc(N(CC(=O)N2CCCCCC2)S(C)(=O)=O)cc1	.	.	.	.	-1	1	.	.	.	.
O=C(Cc1c[nH]c2ccccc12)Nc1ccc(Nc2cccnc2)c(-c2cc(F)cc(F)c2)c1	.	.	.	.	89*	18	36*	57*	14*	15
O=S(=O)(NCc1cccs1)c1ccc(Br)cc1	-12	4	14	-14	17	0	.	.	.	.
CCN1CCN(Cc2ccc(NC(=O)c3cccc(-c4ccc5nc(NC(=O)C6CC6)sc5n4)c3)cc2C(F)(F)F)CC1	.	.	.	.	66*	17	44*	60*	11	12
CCc1ccccc1NC(=O)C1CC(c2ccc(OC)cc2)=NO1 (stereo not drawn)	-15	-27	7	-13	103*	-2	15	7	4	6

Screens from PubChem BioAssay.
